Results on two molecules are retold here after ChEMBL document CHEMBL1781924, “Inhibitors of the NF-kappaB activation pathway from Cryptocarya rugulosa” (J Nat Prod, 2009).

Molecules are shown by their SMILES. Activity calls are given as the source filed them. The calls are words filed in the database; no cut-off is given here.

As usually defined, the IC50 is the midpoint of a concentration-inhibition curve.

Experiment [1] deals with OCI-Ly3. The experiment can be described thus: Induction of IkappaB in human OCI-LY3 cells assessed as fold increase in luciferase reporter gene. Format: functional, cell-based.
Experiment [2] relates to OCI-Ly3. The experiment is described as follows: Induction of IkappaB in human OCI-LY3 cells assessed as fold increase in luciferase reporter gene at 11 uM. Format: functional, cell-based.
The target of experiment [3] is T1, Inhibitor of nuclear factor kappa-B kinase subunit beta (Homo sapiens) (UniProt O14920).
T1 sequence (whole entry): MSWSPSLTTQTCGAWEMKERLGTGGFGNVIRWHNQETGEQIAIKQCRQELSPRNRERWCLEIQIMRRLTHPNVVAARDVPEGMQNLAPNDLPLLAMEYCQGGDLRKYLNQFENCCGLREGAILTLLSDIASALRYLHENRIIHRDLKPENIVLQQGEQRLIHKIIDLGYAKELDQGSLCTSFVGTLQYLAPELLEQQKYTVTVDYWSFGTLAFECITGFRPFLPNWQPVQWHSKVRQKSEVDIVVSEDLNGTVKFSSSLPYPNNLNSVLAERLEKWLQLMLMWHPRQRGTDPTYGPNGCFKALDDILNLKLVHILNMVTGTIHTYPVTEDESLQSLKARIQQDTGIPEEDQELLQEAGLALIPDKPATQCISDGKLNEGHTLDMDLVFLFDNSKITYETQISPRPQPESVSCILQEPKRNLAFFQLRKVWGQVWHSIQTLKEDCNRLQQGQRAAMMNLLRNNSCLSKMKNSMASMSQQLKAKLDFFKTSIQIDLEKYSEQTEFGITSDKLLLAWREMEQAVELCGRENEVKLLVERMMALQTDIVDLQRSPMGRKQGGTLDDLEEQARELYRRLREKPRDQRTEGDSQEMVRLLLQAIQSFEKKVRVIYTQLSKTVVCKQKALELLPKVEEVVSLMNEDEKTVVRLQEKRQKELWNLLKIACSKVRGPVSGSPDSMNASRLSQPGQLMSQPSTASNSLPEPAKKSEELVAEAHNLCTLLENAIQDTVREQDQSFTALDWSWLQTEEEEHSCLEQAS
The experiment can be described thus: Inhibition of IKK-beta in human OCI-LY19 cells assessed as decrease in renilla values at 10 ug/ml after 10 hrs by IkB-photinus/Renilla assay. Format: cell-based. Summed up:
(§1)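 OCI-Ly3, OCI-Ly10 and OCI-Ly19 cells stably coexpressing an IκB-Photinus fusion reporter and unmodified Renilla luciferase, in phenol red-free IMDM with 20% heparinized human plasma. Cells were exposed to compound at 37 °C, 5% CO2 for 2.5, 5 or 10 h, then pelleted, lysed and given dual luciferase substrates. Photinus/Renilla ratio and Renilla alone were normalized to the untreated control mean.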

In experiment [4] the target is T1, Inhibitor of nuclear factor kappa-B kinase subunit beta (Homo sapiens). The experiment is described as follows: Inhibition of IKK-beta in human OCI-LY3 cells assessed as decrease in renilla values at 2.5 to 5 ug/ml after 10 hrs by IkB-photinus/Renilla assay. Format: cell-based. As to conditions: 5 to 10 ug/ml, in the assay text read “at 5 to 10 ug/ml” for “at 2.5 to 5 ug/ml”. Summed up:
as §1

For experiment [5] the target is unchanged. The experiment can be described thus: Inhibition of IKK-beta in human OCI-LY19 cells assessed as decrease in renilla values at 10 ug/ml after 2.5 to 10 hrs by IkB-photinus/Renilla assay. Format: cell-based. Summed up:
as §1

In experiment [6] the test system is OCI-Ly3. The experiment is described as follows: Induction of IkappaB in human OCI-LY3 cells assessed as fold increase in luciferase reporter gene after 10 hrs. Format: functional, cell-based. As to conditions: TDE = time-dependent effect.
Experiment [7] has as its target T1, Inhibitor of nuclear factor kappa-B kinase subunit beta (Homo sapiens). The experiment is described as follows: Inhibition of IKK-beta in human OCI-LY10 cells assessed as decrease in renilla values at 2.5 to 10 ug/ml after 10 hrs by IkB-photinus/Renilla assay. Format: cell-based. Summed up:
as §1

Experiment [8] relates to K562. The experiment is described as follows: Cytotoxicity against human K562 cells. Format: functional, cell-based.
The next experiment deals with KB. The experiment can be described thus: Cytotoxicity against human KB cells. Format: functional, cell-based.
Experiment [9] relates to OCI-Ly3. The experiment can be described thus: Induction of IkappaB in human OCI-LY3 cells assessed as fold increase in luciferase reporter gene at 16 uM. Format: functional, cell-based. Background: Reporter assays use an easily measured gene product as a stand-in for the process of interest.
The subject of experiment [10] is K562. The experiment can be described thus: Cytotoxicity against doxorubicin-resistant human K562 cells. Format: functional, cell-based.

For the molecule `O=C(/C=C/C[C@@H]1CC=CC(=O)O1)CCc1ccccc1`, the figures for the Activity entry in the experiment on OCI-Ly3 [1] and in the experiment on OCI-Ly3 [6] were “Dose-dependent effect” and “tde”, respectively. Moreover, the outcome in the experiment with OCI-Ly3 [2] was Active. Besides, the inhibition entry in experiment [3] was “inactive”. Moreover, the inhibition result in experiment [4], in experiment [5] and in [7] was “Active” in each case.
`O=C1C[C@@H]2/C(=C(O)\C=C\c3ccccc3)C(=O)C=C[C@@H]2O1` [CRYPTOCARYONE]: the Activity result was “Dose-dependent effect” with OCI-Ly3 [1] and “tde” in the experiment with OCI-Ly3 [6]. Also, the IC50 in the experiment with K562 [8], in the experiment with KB and in the experiment on K562 [10] was 1800 nM in each case. Also, the result in the experiment on OCI-Ly3 [9] was Active.
